SIAE primary: inhibitors of human sialic acid acetylesterase SIAE; Q9HAT2; SIAE FP-Rh probe binding, fluorescence polarization; inhibition, % at 9.66 µM; 0.69% of 370,000 active; AID 1053197;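 active means inhibition above a cutoff: mean of compounds within the control limits plus 3 SD of those, cut at about 17% in these data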;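 further: 0% = plate median of compound wells and 100% = probe without SIAE protein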
HTRA1 inh: HTRA1 (human) protease inhibition. Q92743. 0.5% of 340,000 active. inhibition, % at 5.96 µM. recombinant HTRA1, FP-rhodamine activity-based probe, fluorescence polarization. AID 504803; in the data active means inhibition above about 36%;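 further: 0% = enzyme with DMSO and 100% = wells lacking enzyme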
Target sequence (Q92743 whole entry, looked up): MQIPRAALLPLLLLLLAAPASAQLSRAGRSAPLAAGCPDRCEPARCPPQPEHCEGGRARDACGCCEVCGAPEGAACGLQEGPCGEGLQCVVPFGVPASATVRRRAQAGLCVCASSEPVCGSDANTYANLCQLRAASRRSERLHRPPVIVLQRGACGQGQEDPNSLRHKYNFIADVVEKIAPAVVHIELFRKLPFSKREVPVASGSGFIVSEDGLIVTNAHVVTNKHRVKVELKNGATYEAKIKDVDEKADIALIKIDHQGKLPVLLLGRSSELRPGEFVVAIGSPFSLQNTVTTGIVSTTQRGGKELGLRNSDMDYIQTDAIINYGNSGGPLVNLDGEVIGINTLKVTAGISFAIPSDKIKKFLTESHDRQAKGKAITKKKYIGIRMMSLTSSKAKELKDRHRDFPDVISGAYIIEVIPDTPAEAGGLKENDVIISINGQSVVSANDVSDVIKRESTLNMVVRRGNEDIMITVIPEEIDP
TCR-CD3 inh: human TCR-CD3 binding inhibition; AID 651800; TAMRA-labeled TCR probe fluorescence, biochemical; 0.37% of 360,000 active; inhibition, % at 9.4 µM;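 further: recombinant mutant TCR 2C K166C tagged with TAMRA read by polarization; 0% = receptor in buffer alone and 100% = receptor with positive control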
PRMT1 inh: blocks human protein arginine methyltransferase 1; Q99873; recombinant PRMT1, activity-based probe fluorescence polarization; AID 652257; 1.3% of 370,000 active; inhibition, % at 2.79 µM;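 active means inhibition above about 21% made by adding two undisclosed values, limit read from the data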
ABHD4 inh: inhibitors of mouse ABHD4 | Q8VD66 | purified mABHD4, FP-Rh probe fluorescence polarization | inhibition, % at 8.92 µM | 0.54% of 370,000 active;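 active means inhibition exceeding the mean over every tested compound plus 3 SD, cut at about 30% in these data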;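 further: 0% = plate median of compound wells and 100% = S159A mutant with DMSO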
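Assay system: Wild-type mouse ABHD4 protein | Medium: HEPES pH 7.0 buffer, 150 mM NaCl, 0.01% Pluronic F-127 | Incubation: Enzyme–compound pre-incubation 45 min, then probe 60 min, both 25 °C | Technique: Fluorescence polarization with parallel and perpendicular emission, 525/598 nm | Evaluation: % inhibition of FP-Rh probe binding versus controls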
HTRA1 inh conf: confirmation of human HTRA1 inhibitors; 66% of 1,600 active; shares compounds with HTRA1 inh; recombinant HTRA1, FP-rhodamine activity-based probe, fluorescence polarization; inhibition, % at 5.96 µM; AID 540248;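 active means mean inhibition over three repeats above a set limit taken from the earlier primary screen, cut at about 37% in these data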;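 further: 0% = HTRA1 with DMSO and 100% = wells lacking HTRA1; inhibitors block probe binding so polarization drops and inhibition rises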
BSA TAMRA ctr: counter-screen for TCR-CD3 interaction inhibitors: BSA probe | inhibition, % at 9.4 µM | TAMRA-labeled BSA probe fluorescence counterscreen | 10% of 1,200 active | shares compounds with TCR-CD3 inh | AID 652035; in the data active means inhibition above about 23%;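 further: 0% = buffer low control and 100% = reference high control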
TCR-CD3 conf: TCR-CD3 interaction inhibition, confirmation | shares compounds with TCR-CD3 inh | TAMRA-labeled TCR probe fluorescence binding assay | inhibition, % at 9.4 µM | 48% of 1,200 active
PRMT1 confirm: PRMT1 (human) inhibition, FP confirmation; shares compounds with PRMT1 inh; inhibition, % at 2.79 µM; recombinant His-PRMT1, activity-based probe fluorescence polarization; 42% of 3,300 active;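 active means mean inhibition across replicates above the hit cutoff derived for the earlier primary screen, cut at about 22% in these data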
ABHD4 confirm: ABHD4 (mouse) inhibition, FP confirmation; purified mABHD4, FP-Rh probe fluorescence polarization; shares compounds with ABHD4 inh; inhibition, % at 8.92 µM; 55% of 1,800 active; AID 720658;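 active means mean inhibition across replicates above the hit cutoff set in the primary screen, cut at about 30% in these data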;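 further: 0% = wild-type ABHD4 with DMSO and 100% = catalytically dead S159A mutant with DMSO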
* hit, by the source's call; . = no result shown. An excerpt weighted towards active compounds, which were near 2.6% of everything screened. Unless noted, no stated cut-off is given here; in the data, active means inhibition above about 19%; inactive means the rest.

SMILES	SIAE primary	HTRA1 inh	TCR-CD3 inh	PRMT1 inh	ABHD4 inh	HTRA1 inh conf	PRMT1 confirm	ABHD4 confirm	others
O=C(c1ccccc1)c1ccc(O)c(O)c1O	10	68*	16	14	39*	79*	.	19
CCN(CC)c1ccc(N=Cc2ccc([N+](=O)[O-])o2)cc1	7	64*	5	41*	45*	41*	.	16
CCn1c(N)cc(=O)[nH]c1=S	-3	5	0	-4	-3	.	.	.
CC(C)=CCC[C@](C)(O[C@@H]1O[C@H](CO[C@@H]2OC[C@@H](O)[C@H](O)[C@H]2O)[C@@H](O)[C@H](O)[C@H]1O)C1CC[C@]2(C)C1[C@H](O)CC1[C@@]3(C)CC[C@H](O[C@@H]4O[C@H](CO)[C@@H](O)[C@H](O)[C@H]4O)C(C)(C)C3CC[C@]12C (stereo partly specified)	-4	7	0	0	5	.	.	.
Clc1ccc2c(N/N=C/c3cccnc3)ccnc2c1	-6	-18	0	-2	7	.	.	.
CCCCN1C(=O)N2CCc3ccccc3C2CS1(=O)=O (stereo unspecified)	-8	.	.	0	-4	.	.	.
CCN(CC)CCNC(=O)C(=O)Nc1ccc2c(c1)N(S(=O)(=O)c1cccs1)CCC2	-1	-2	3	-3	0	.	.	.
O=C(Cc1ccc(Cl)cc1)N/N=C/c1ccc(O)c(O)c1	-8	63*	8	3	33*	68*	.	15
Cc1ccc(C(=O)N2CCOCC2)cc1S(=O)(=O)N1CCCCC1	-6	6	8	-1	-1	.	.	.
CC(C)NC(=O)CSc1nc2ccccc2n1CC(=O)N(C(C)C)C(C)C	1	0	-5	3	-18	.	.	.
Cc1nn(-c2ccccc2)c2c1C(c1cccs1)C(C#N)=C(N)O2 (stereo unspecified)	.	9	.	.	.	.	.	.
CCOC(=O)C1=CCN(S(=O)(=O)c2ccccc2C)C1c1ccccc1 (stereo unspecified)	4	.	-5	7	-13	.	.	.
COC(=O)C(CC(C)C)N(Cc1ccc(Br)cc1)S(=O)(=O)CCl (stereo unspecified)	-2	.	7	0	-4	.	.	.
S=c1[nH]c2ccc3ccccc3c2[nH]1	2	0	-5	1	-2	.	.	.
COc1ccccc1N1C(=O)CC(Nc2ccc(N3CCOCC3)cc2)C1=O (stereo unspecified)	14	44*	-4	22*	46*	8	.	7
Cc1cc(N2CCN(C(=O)OC(C)(C)C)C[C@H]2C)ccc1N1C[C@@H](C)O[C@@H](C)C1	8	.	0	5	7	.	.	.
CC(=O)C1C(=O)c2c(cccc2[N+](=O)[O-])C1=Nc1ccc(S(N)(=O)=O)cc1 (stereo unspecified)	5	39*	9	18	38*	30	.	34*
CN=c1scc(-c2cccs2)n1/N=C/c1ccc(O)c(O)c1O	13	82*	28*	40*	56*	73*	38*	74*	BSA TAMRA ctr=-20;TCR-CD3 conf=23*
CC(C)c1ccc(CNc2ccc(N3CCOCC3)cc2)cc1	15	57*	2	4	30*	6	.	16
C[C@@H]1CCCCO[C@H](CN(C)S(=O)(=O)c2cccs2)[C@@H](C)CN([C@H](C)CO)C(=O)c2cc(NC(=O)C3CCCCC3)ccc2O1	2	-1	5	2	-2	.	.	.
COc1ccc(S(=O)(=O)NCc2ccc3c(c2)cc(C)n3C)cc1	18*	40*	35*	-2	47*	0	.	15	BSA TAMRA ctr=25*;TCR-CD3 conf=28*
COc1cccc(/C=N/NC(=O)c2c(C)nc3ccc(Cl)cn23)c1O	2	62*	17	7	35*	65*	.	55*
CC(C)N=c1cc2n(-c3ccc(Cl)cc3)c3ccccc3nc-2cc1Nc1ccc(Cl)cc1	17	70*	12	15	61*	51*	.	78*
CCCCN(C(=O)c1cccc(S(=O)(=O)N(CC)c2ccccc2)c1)c1c(N)n(CC(C)C)c(=O)[nH]c1=O	1	-8	2	-1	-3	.	.	.
Cc1c2ccccc2nc2c(F)c(NC(C)C)c(F)c(F)c12	15	57*	-3	19	47*	26	.	27
SMILES	SIAE primary	HTRA1 inh	TCR-CD3 inh	PRMT1 inh	ABHD4 inh	HTRA1 inh conf	PRMT1 confirm	ABHD4 confirm	others
CCOC(=O)Nc1ccc(NCc2ccc(F)cc2)nc1N	7	60*	-8	64*	-13	4	14	.
C/C(=N\Nc1nc2c(s1)CCCC2)c1ccc(Cl)cc1	11	54*	2	7	32*	14	.	50*
Nc1ccc(N(c2ccccc2)c2ccc(N)cc2)cc1	11	65*	-1	2	39*	54*	.	48*
Cc1oc2c(c(C)nn2-c2ccccc2)c(=O)c1Cl	-3	.	5	-2	0	.	.	.
Cc1cccc(NC(=O)CSc2cn[nH]n2)c1	-1	0	0	-1	2	.	.	.
O=C(OCC#CCSc1nnc(-c2cccc3ccccc23)o1)c1ccc2ccccc2c1	-10	6	-1	0	-4	.	.	.
O=C1CCCC2=C1C(c1ccc(O)c(O)c1)Nc1ccc3ccccc3c12 (stereo unspecified)	9	64*	4	17	32*	72*	.	26
CCn1c(/C=C/c2ccc(O)cc2)nc2ccccc2c1=O	-2	-4	-6	1	6	.	.	.
C=CCN=c1scc(-c2ccco2)n1/N=C/c1ccc(O)c(O)c1O	2	72*	21*	29*	49*	86*	31*	60*	BSA TAMRA ctr=-20;TCR-CD3 conf=14
CCCCCC(=O)Nc1nc(C)c(-c2csc(Nc3cc(OC)ccc3OC)n2)s1	16	42*	1	2	44*	21	.	56*
COc1ccc(OC)c(NC(=O)CSc2nncc3ccc(OC)c(OC)c23)c1	11	44*	11	55*	43*	2	4	32*
CCc1ccc(C(O)c2ncc(-c3cccc(C)c3)[nH]2)cc1 (stereo unspecified)	3	.	2	3	5	.	.	.
CCOC(=O)CN1C(=O)S/C(=C/c2ccco2)C1=O	-2	-4	6	6	14	.	.	.
O=C(O)CCNc1ccc(NCCC(=O)O)c2c1C(=O)c1ccccc1C2=O	13	44*	28*	27*	56*	59*	.	65*	BSA TAMRA ctr=13;TCR-CD3 conf=42*
CCOc1ccc(CCNC(=O)c2[nH]c(C)c(C(C)=O)c2CC)cc1OCC	0	-5	4	1	-3	.	.	.

Bioassay records (PubChem BioAssay)
